The test system of this test is CC-B. Kind of test: Relative transcriptional activation activity relative to t-RA. It is filed as functional, Homo sapiens. The method in brief:
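CC-B reporter cells (CC-1 cervical line carrying a CAT gene under a RARE with a tk promoter) were seeded at 4×10^5 cells/well in MEM with nonessential amino acids, pyruvate and 10% FBS, the serum lots having negligible t-RA by HPLC. Triplicate cultures were screened at 10^-6 M with 0.1% DMSO final. After 48 h, CAT activity ([3H]acetyl-CoA) per mg protein was taken as treated/control and expressed relative to t-RA. Average of three experiments.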
Consider `CCOC(=O)c1ccc(/C=C(\C)c2ccc3c(c2)C(C)(C)CCO3)cc1`, for which the Relative activity came to 35.7.

`C/C(=C\c1ccc(C(=O)O)cc1)c1ccc2c(c1)C(C)(C)CO2` came in with a Relative activity of 46. Take `C/C(=C\c1ccc(C(=O)O)cc1)c1ccc2c(c1)C(C)(C)CS2`: the Relative activity was 56. The same measure for `CC(/C=C/C=C(\C)c1ccc2c(c1)C(C)(C)CS2)=C\C(=O)O`: 50; for `CCOC(=O)c1ccc(/C=C(\C)c2ccc3c(c2)CC[C@@H](CC)[S+]3[O-])cc1` (stereo partly specified): 35.8; for `CCOC(=O)c1ccc(OC(=O)c2ccc3c(c2)C(C)(C)CCN3C)cc1`: 54. The same measure for `CC1(C)CCOc2ccc(C(=O)Oc3ccc(/C=N\N=C(/N)S)cc3)cc21`: 33. Then `CCCCCCCCC1CCc2cc(/C(C)=C/c3ccc(C(=O)OCC)cc3)ccc2S1` (stereo unspecified), with 43; and `CCOC(=O)c1ccc(OC(=O)c2ccc3c(c2)C(C)(C)CCO3)cc1`, with 40; and `CCOC(=O)c1ccc(/C=C(\C)c2ccc3c(c2)C(C)(C)CCS3)cc1`, with 51. Take `COC(=O)c1ccc(C(=O)Oc2c(C)cc3c(c2C)C(C)(C)CC(=O)O3)cc1`: the Relative activity is reported as 29.

The values are drawn from ChEMBL document CHEMBL1130202, “Biologically active heteroarotinoids exhibiting anticancer activity and decreased toxicity” (J Med Chem, 1997).
